From ChEMBL document CHEMBL5058577, “EUbOPEN Chemogenomics Library 2 (Multiplex)” (2022)

Tested on: U2OS
Assay: Multiplex assay against U2OS
Type: toxicity, cell-based
Conditions: human
Outline: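 Cells were classed with CellPathfinder machine-learning gating, first as Hoechst high-intensity objects or normal cells, then (normal cells) as healthy, pyknosed or fragmented nuclei, and finally (pyknosed cells) as mitotic or apoptotic. Staining of live cells at seeding used Hoechst33342, BioTracker Green Microtubule Cytoskeleton Dye, MitoTracker Red and Annexin V Alexa Fluor 680, with imaging on a CQ1 microscope at 37°C and 5% CO2 after compound addition. Tubulin, mitochondrial-mass and membrane-permeability phenotypes are per cents of healthy-nucleus cells.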

[1] = 12 h, 1 µM, compound concentration 1 uM, replicate 1
[2] = 12 h, 1 µM, compound concentration 1 uM, replicate 2
[3] = 12 h, 10 µM, compound concentration 10 uM, replicate 1
[4] = 12 h, 10 µM, compound concentration 10 uM, replicate 2
[5] = 24 h, 1 µM, compound concentration 1 uM, replicate 1
[6] = 24 h, 1 µM, compound concentration 1 uM, replicate 2
[7] = 24 h, 10 µM, compound concentration 10 uM, replicate 1
[8] = 24 h, 10 µM, compound concentration 10 uM, replicate 2
[9] = 48 h, 1 µM, compound concentration 1 uM, replicate 1
[10] = 48 h, 1 µM, compound concentration 1 uM, replicate 2
[11] = 48 h, 10 µM, compound concentration 10 uM, replicate 1
[12] = 48 h, 10 µM, compound concentration 10 uM, replicate 2

COc1cccc2c1c(NS(=O)(=O)c1ccc(Cl)s1)nn2Cc1cccc(CNC(=O)C(C)(C)O)c1
Population Apoptotic (%) [1]: 86% | Population Fragmented Nuclei (%) [1]: 23% | Population Healthy Nuclei (%) [1]: 67% | Population Hoechst High Intensity Objects (%) [1]: 3% | Population Membrane Permeable-Phenotype (%) [1]: 4% | Population Mitochondria Different-Phenotype (%) [1]: 1% | Population Mitotic Cells (%) [1]: 13% | Population Normal (%) [1]: 96% | Population Pyknosed Nuclei (%) [1]: 9% | Population Tubulin-Different-Phenotype (%) [1]: 1% | Total Cell Count [1]: 261 | Population Apoptotic (%) [2]: 81% | Population Fragmented Nuclei (%) [2]: 29% | Population Healthy Nuclei (%) [2]: 64% | Population Hoechst High Intensity Objects (%) [2]: 6% | Population Membrane Permeable-Phenotype (%) [2]: 7% | Population Mitochondria Different-Phenotype (%) [2]: 3% | Population Mitotic Cells (%) [2]: 18% | Population Normal (%) [2]: 93% | Population Pyknosed Nuclei (%) [2]: 5% | Population Tubulin-Different-Phenotype (%) [2]: 6% | Total Cell Count [2]: 201 | Population Apoptotic (%) [3]: 76% | Population Fragmented Nuclei (%) [3]: 26% | Population Healthy Nuclei (%) [3]: 65% | Population Hoechst High Intensity Objects (%) [3]: 1% | Population Membrane Permeable-Phenotype (%) [3]: 6% | Population Mitochondria Different-Phenotype (%) [3]: 2% | Population Mitotic Cells (%) [3]: 23% | Population Normal (%) [3]: 98% | Population Pyknosed Nuclei (%) [3]: 8% | Population Tubulin-Different-Phenotype (%) [3]: 4% | Total Cell Count [3]: 264 | Population Apoptotic (%) [4]: 83% | Population Fragmented Nuclei (%) [4]: 25% | Population Healthy Nuclei (%) [4]: 70% | Population Hoechst High Intensity Objects (%) [4]: 5% | Population Membrane Permeable-Phenotype (%) [4]: 8% | Population Mitochondria Different-Phenotype (%) [4]: 3% | Population Mitotic Cells (%) [4]: 16% | Population Normal (%) [4]: 94% | Population Pyknosed Nuclei (%) [4]: 4% | Population Tubulin-Different-Phenotype (%) [4]: 2% | Total Cell Count [4]: 140 | Population Apoptotic (%) [5]: 96% | Population Fragmented Nuclei (%) [5]: 20% | Population Healthy Nuclei (%) [5]: 70% | Population Hoechst High Intensity Objects (%) [5]: 1% | Population Membrane Permeable-Phenotype (%) [5]: 5% | Population Mitochondria Different-Phenotype (%) [5]: 1% | Population Mitotic Cells (%) [5]: 3% | Population Normal (%) [5]: 98% | Population Pyknosed Nuclei (%) [5]: 8% | Population Tubulin-Different-Phenotype (%) [5]: 3% | Total Cell Count [5]: 307 | Population Apoptotic (%) [6]: 90% | Population Fragmented Nuclei (%) [6]: 28% | Population Healthy Nuclei (%) [6]: 66% | Population Hoechst High Intensity Objects (%) [6]: 5% | Population Membrane Permeable-Phenotype (%) [6]: 8% | Population Mitochondria Different-Phenotype (%) [6]: 3% | Population Mitotic Cells (%) [6]: 9% | Population Normal (%) [6]: 94% | Population Pyknosed Nuclei (%) [6]: 4% | Population Tubulin-Different-Phenotype (%) [6]: 6% | Total Cell Count [6]: 242 | Population Apoptotic (%) [7]: 90% | Population Fragmented Nuclei (%) [7]: 25% | Population Healthy Nuclei (%) [7]: 64% | Population Hoechst High Intensity Objects (%) [7]: 1% | Population Membrane Permeable-Phenotype (%) [7]: 5% | Population Mitochondria Different-Phenotype (%) [7]: 3% | Population Mitotic Cells (%) [7]: 10% | Population Normal (%) [7]: 98% | Population Pyknosed Nuclei (%) [7]: 10% | Population Tubulin-Different-Phenotype (%) [7]: 2% | Total Cell Count [7]: 304 | Population Apoptotic (%) [8]: 88% | Population Healthy Nuclei (%) [8]: 68% | Population Hoechst High Intensity Objects (%) [8]: 5% | Population Membrane Permeable-Phenotype (%) [8]: 8% | Population Mitochondria Different-Phenotype (%) [8]: 4% | Population Mitotic Cells (%) [8]: 11% | Population Normal (%) [8]: 94% | Population Pyknosed Nuclei (%) [8]: 5% | Total Cell Count [8]: 167 | Population Apoptotic (%) [9]: 95% | Population Fragmented Nuclei (%) [9]: 14% | Population Healthy Nuclei (%) [9]: 76% | Population Hoechst High Intensity Objects (%) [9]: 1% | Population Membrane Permeable-Phenotype (%) [9]: 4% | Population Mitochondria Different-Phenotype (%) [9]: 1% | Population Mitotic Cells (%) [9]: 4% | Population Normal (%) [9]: 98% | Population Pyknosed Nuclei (%) [9]: 9% | Population Tubulin-Different-Phenotype (%) [9]: 2% | Total Cell Count [9]: 463 | Population Apoptotic (%) [10]: 74% | Population Fragmented Nuclei (%) [10]: 22% | Population Healthy Nuclei (%) [10]: 68% | Population Hoechst High Intensity Objects (%) [10]: 7% | Population Membrane Permeable-Phenotype (%) [10]: 5% | Population Mitochondria Different-Phenotype (%) [10]: 4% | Population Mitotic Cells (%) [10]: 25% | Population Normal (%) [10]: 92% | Population Tubulin-Different-Phenotype (%) [10]: 5% | Total Cell Count [10]: 314 | Population Apoptotic (%) [11]: 93% | Population Fragmented Nuclei (%) [11]: 20% | Population Healthy Nuclei (%) [11]: 71% | Population Hoechst High Intensity Objects (%) [11]: 2% | Population Membrane Permeable-Phenotype (%) [11]: 5% | Population Mitochondria Different-Phenotype (%) [11]: 2% | Population Mitotic Cells (%) [11]: 6% | Population Normal (%) [11]: 97% | Population Pyknosed Nuclei (%) [11]: 8% | Population Tubulin-Different-Phenotype (%) [11]: 3% | Total Cell Count [11]: 413 | Population Apoptotic (%) [12]: 100% | Population Fragmented Nuclei (%) [12]: 22% | Population Hoechst High Intensity Objects (%) [12]: 3% | Population Mitochondria Different-Phenotype (%) [12]: 3% | Population Mitotic Cells (%) [12]: 0% | Population Normal (%) [12]: 96% | Population Pyknosed Nuclei (%) [12]: 5% | Total Cell Count [12]: 235
